Measured values reported in article PMC11661184 (bioRxiv, 2024).
“Also recorded” adds a separate entry of the source.

What was measured:
CaM (Calmodulin-agarose) = assay: CaM-agarose pulldown of TRPA1 constructs; format: binding
Outline: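 HEK293T cells were transfected with tagged TRPA1 constructs and lysed after 16-24 h in Tris pH 8.0 buffer containing 5 mM DDM and 500 µM EGTA. Free Ca²⁺ was set with CaCl₂, calculated from EGTA constants. 100 µg lysate was incubated with CaM-agarose for 1 h at 4 °C, washed, then eluted with 5 mM EGTA. Detection was by anti-FLAG or anti-MBP immunoblot, with tubulin input control. Enrichment is relative to the maximum within each replicate.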

CaM12 = CaM12 (Homo sapiens, UniProt P0DP23); assay: Isothermal titration calorimetry, CaM12; format: binding; conditions: ITC, 2 mM Ca2+
Outline: (§1)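 The ITC cell held 15 µM CaM variant and the syringe 810 µM hTRPA1¹⁰⁸⁹⁻¹¹¹⁹ peptide. Both were buffer-matched in storage buffer (50 mM Tris pH 8.0, 150 mM NaCl, 2 mM CaCl₂, 0.1 mM PMSF). There were 35 injections spaced 240 s apart, with stirring at 290 RPM. Data were fitted to a one-site model.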

WT CaM = WT CaM (Homo sapiens, UniProt P0DP23); assay: Isothermal titration calorimetry, WT CaM; format: binding; conditions: ITC, 2 mM Ca2+
Outline: as §1

15N-labeled CaM12 = assay: 15N-1H HSQC NMR, CaM12; format: binding, human; conditions: 1:1 molar ratio, 25 °C, 700 MHz
15N-labeled WT CaM = assay: 15N-1H HSQC NMR, WT CaM; format: binding, human; conditions: 1:1 molar ratio, 25 °C, 700 MHz
hTRPA1^Δ1109–1119 = assay: TEVC block of residual current, hTRPA1^Δ1109–1119; format: cell-based, human; conditions: 10 µM A-967079
[1] = molecular target: 3xFLAG-TurboID-CaM C-lobe (human); assay: proximity labelling
V5-tagged WT CaM = assay: Immunofluorescence co-localization with V5-WT CaM in Neuro2A cells; format: cell-based, human; conditions: for Co-localization with WT CaM (deconvolved IF images): resting Neuro2A cells, Airyscan
Outline: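 Neuro2A cells were grown in DMEM with 10% FBS, transfected, then placed on poly-L-lysine coverslips for 16-20 h. Cells were fixed in 4% PFA, permeabilised with 0.1% Triton and blocked in 4% BSA. Staining used anti-V5 (1:500), Alexa488 anti-mouse (1:700) and Cy3 anti-FLAG (1:500), each for 45 min at RT. Airyscan images (63x oil) were deconvolved. Per-cell pixel-intensity Pearson's R used thresholds from mono-stained samples. Mean ± SD; two-tailed t-test.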

TurboID-CaM C-lobe = assay: Proximity biotinylation in HEK293T cells; format: cell-based, human; conditions: 50 µM biotin 15 min, basal Ca2+; n=4
Outline: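 HEK293T cells co-expressed 3xFLAG-TurboID or 3xFLAG-TurboID-CaM C-lobe with 3xFLAG-hTRPA1 variants. About 48 h post-transfection, 50 uM biotin was added to the culture medium. After 15 min, cells were lysed and proteins captured on anti-FLAG resin (1 h, 4 °C), then eluted with 125 µg/ml 3xFLAG peptide. Biotinylated proteins were detected with HRP-streptavidin (1:50,000).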

[2] = test system: hTRPA1 expressed in Xenopus laevis oocytes; assay: Two-electrode voltage clamp, Ca2+ potentiation and desensitization; format: cell-based, human; conditions: for Potentiation by extracellular Ca2+ / Slowing of potentiation versus WT hTRPA1 / Slowing of desensitization versus WT hTRPA1: 1.8 mM Ca2+; for Potentiation by extracellular Ca2+: comparable peak current amplitudes; for Desensitization time constant / Potentiation time constant: 1.8 mM extracellular Ca2+, n=10 oocytes
[3] = test system: hTRPA1 channel activity in HEK293T cells; assay: Ratiometric Ca2+ imaging of TRPA1 variant activity; format: cell-based, human; conditions: baseline, 10 µM or 100 µM AITC; n=4
Outline: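 HEK293T cells (DMEM, 10% calf serum) were transiently transfected. At 16-24 h they were replated on poly-L-lysine glass, with parallel anti-FLAG immunoblot to check expression. One hour later cells were loaded with 10 µg/mL Fura-2 AM and 0.025% Pluronic F-127 in Ringer's for 1 h at RT. […] At least 90 cells per condition per experiment were analysed, with untransfected background subtracted. Mean ± SEM; two-tailed t-test.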

[4] = test system: hTRPA1 expressed in Xenopus laevis oocytes; format: cell-based, human

hTRPA1^1089–1119: hTRPA1 distal C-terminus peptide, residues 1089–1119, bacterially purified and liberated from MBP (DRFKKEQMEQRNSRWNTVLRAVKAKTHHLEP)
CaM binding of MBP-tagged C-terminal peptides (CaM (Calmodulin-agarose); MBP-tagged, expressed in HEK293T, absence or presence of Ca2+): bound CaM in a Ca^2+-dependent manner | Number of binding events observed (CaM12): single binding event | Number of binding events observed (WT CaM): single binding event | Chemical shift perturbations (CSPs) (15N-labeled CaM12): observed predominantly in the C-lobe; also recorded: more CSPs in the C-lobe than WT CaM | Chemical shift perturbations (CSPs) (15N-labeled WT CaM): observed predominantly in the C-lobe

CCC(=N\O)/C(C)=C/c1ccc(F)cc1 [A-967079]
Inhibition of residual activity (hTRPA1^Δ1109–1119): inhibited

3xFLAG-WT hTRPA1 (wild type human TRPA1) (from UniProt O75762 1-1119) (natural protein)
percent increase in biotinylation with TurboID-CaM C-lobe against free TurboID [1]: 40%

B1: WT hTRPA1: wild type human TRPA1 channel (protein)
chain: MKRSLRKMWRPGEKKEPQGVVYEDVPDDTEDFKESLKVVFEGSAYGLQNFNKQKKLKRCDDMDTFFLHYAAAEGQIELMEKITRDSSLEVLHEMDDYGNTPLHCAVEKNQIESVKFLLSRGANPNLRNFNMMAPLHIAVQGMNNEVMKVLLEHRTIDVNLEGENGNTAVIIACTTNNSEALQILLKKGAKPCKSNKWGCFPIHQAAFSGSKECMEIILRFGEEHGYSRQLHINFMNNGKATPLHLAVQNGDLEMIKMCLDNGAQIDPVEKGRCTAIHFAATQGATEIVKLMISSYSGSVDIVNTTDGCHETMLHRASLFDHHELADYLISVGADINKIDSEGRSPLILATASASWNIVNLLLSKGAQVDIKDNFGRNFLHLTVQQPYGLKNLRPEFMQMQQIKELVMDEDNDGCTPLHYACRQGGPGSVNNLLGFNVSIHSKSKDKKSPLHFAASYGRINTCQRLLQDISDTRLLNEGDLHGMTPLHLAAKNGHDKVVQLLLKKGALFLSDHNGWTALHHASMGGYTQTMKVILDTNLKCTDRLDEDGNTALHFAAREGHAKAVALLLSHNADIVLNKQQASFLHLALHNKRKEVVLTIIRSKRWDECLKIFSHNSPGNKCPITEMIEYLPECMKVLLDFCMLHSTEDKSCRDYYIEYNFKYLQCPLEFTKKTPTQDVIYEPLTALNAMVQNNRIELLNHPVCKEYLLMKWLAYGFRAHMMNLGSYCLGLIPMTILVVNIKPGMAFNSTGIINETSDHSEILDTTNSYLIKTCMILVFLSSIFGYCKEAGQIFQQKRNYFMDISNVLEWIIYTTGIIFVLPLFVEIPAHLQWQCGAIAVYFYWMNFLLYLQRFENCGIFIVMLEVILKTLLRSTVVFIFLLLAFGLSFYILLNLQDPFSSPLLSIIQTFSMMLGDINYRESFLEPYLRNELAHPVLSFAQLVSFTIFVPIVLMNLLIGLAVGDIAEVQKHASLKRIAMQVELHTSLEKKLPLWFLRKVDQKSTIVYPNKPRSGGMLFHIFCFLFCTGEIRQEIPNADKSLEMEILKQKYRLKDLTFLLEKQHELIKLIIQKMEIISETEDDDSHCSFQDRFKKEQMEQRNSRWNTVLRAVKAKTHHLEP
CaM binding (CaM-agarose enrichment) (CaM (Calmodulin-agarose); 0.1 µM Ca2+ (resting cytosolic), HEK293T lysate, immunoblot, n=11): robust interaction | CaM binding (CaM-agarose enrichment) (CaM (Calmodulin-agarose); absence of Ca2+ (0 µM), HEK293T lysate, immunoblot): failed to bind CaM | CaM binding (CaM-agarose enrichment) (CaM (Calmodulin-agarose); intermediate (500 µM) and extracellular (2 mM) Ca2+, n=11): stepwise decrease in binding | Co-localization with WT CaM (deconvolved IF images) (V5-tagged WT CaM): pronounced co-localization | Increase in TRPA1 biotinylation with TurboID-CaM C-lobe versus TurboID (TurboID-CaM C-lobe): approximately 40% | Desensitization with 10 mM versus 1.8 mM extracellular Ca2+ ([2]; 250 µM AITC, 125 µM niflumic acid, n=9): desensitize faster | Potentiation by extracellular Ca2+ ([2]; 250 µM AITC): rapid potentiation | Desensitization time constant ([2]; +80 mV, 250 µM AITC): 12.5 s | Potentiation time constant ([2]; +80 mV, 250 µM AITC): 2.2 s | Desensitization after extracellular Ca2+ addition ([2]; within 25 seconds of 1.8 mM Ca2+): nearly complete desensitization | Desensitization time constant ([2]; −80 mV, 250 µM AITC): 11.9 s | Potentiation time constant ([2]; −80 mV, 250 µM AITC): 2.7 s

B2: hTRPA1^Δ1109–1119: hTRPA1 truncation lacking only the terminal 11 amino acids (protein)
chain: MKRSLRKMWRPGEKKEPQGVVYEDVPDDTEDFKESLKVVFEGSAYGLQNFNKQKKLKRCDDMDTFFLHYAAAEGQIELMEKITRDSSLEVLHEMDDYGNTPLHCAVEKNQIESVKFLLSRGANPNLRNFNMMAPLHIAVQGMNNEVMKVLLEHRTIDVNLEGENGNTAVIIACTTNNSEALQILLKKGAKPCKSNKWGCFPIHQAAFSGSKECMEIILRFGEEHGYSRQLHINFMNNGKATPLHLAVQNGDLEMIKMCLDNGAQIDPVEKGRCTAIHFAATQGATEIVKLMISSYSGSVDIVNTTDGCHETMLHRASLFDHHELADYLISVGADINKIDSEGRSPLILATASASWNIVNLLLSKGAQVDIKDNFGRNFLHLTVQQPYGLKNLRPEFMQMQQIKELVMDEDNDGCTPLHYACRQGGPGSVNNLLGFNVSIHSKSKDKKSPLHFAASYGRINTCQRLLQDISDTRLLNEGDLHGMTPLHLAAKNGHDKVVQLLLKKGALFLSDHNGWTALHHASMGGYTQTMKVILDTNLKCTDRLDEDGNTALHFAAREGHAKAVALLLSHNADIVLNKQQASFLHLALHNKRKEVVLTIIRSKRWDECLKIFSHNSPGNKCPITEMIEYLPECMKVLLDFCMLHSTEDKSCRDYYIEYNFKYLQCPLEFTKKTPTQDVIYEPLTALNAMVQNNRIELLNHPVCKEYLLMKWLAYGFRAHMMNLGSYCLGLIPMTILVVNIKPGMAFNSTGIINETSDHSEILDTTNSYLIKTCMILVFLSSIFGYCKEAGQIFQQKRNYFMDISNVLEWIIYTTGIIFVLPLFVEIPAHLQWQCGAIAVYFYWMNFLLYLQRFENCGIFIVMLEVILKTLLRSTVVFIFLLLAFGLSFYILLNLQDPFSSPLLSIIQTFSMMLGDINYRESFLEPYLRNELAHPVLSFAQLVSFTIFVPIVLMNLLIGLAVGDIAEVQKHASLKRIAMQVELHTSLEKKLPLWFLRKVDQKSTIVYPNKPRSGGMLFHIFCFLFCTGEIRQEIPNADKSLEMEILKQKYRLKDLTFLLEKQHELIKLIIQKMEIISETEDDDSHCSFQDRFKKEQMEQRNSRWNTVLR
CaM binding at basal Ca2+ concentration (CaM (Calmodulin-agarose); basal Ca2+, n=3 independent experiments): failed to bind CaM | Basal and agonist-evoked channel activity compared to WT hTRPA1 [3]: increased basal and agonist-evoked activity | Co-localization with WT CaM (deconvolved IF images) (V5-tagged WT CaM): greatly reduced co-localization | Pearson's correlation coefficient (R) of CaM:TRPA1 co-localization (V5-tagged WT CaM; Δ1109–1119 compared to WT, n=41 or 40 cells, ***p=0.0002): significant reduction in the CaM:TRPA1 co-localization | TRPA1 biotinylation with TurboID-CaM C-lobe (TurboID-CaM C-lobe): reduced biotinylation | Potentiation by extracellular Ca2+ ([2]; 250 µM AITC): rapid potentiation | Residual activity after extracellular Ca2+ (of initial activity) ([2]; 5 minutes after 1.8 mM extracellular Ca2+, n=10 or 12 oocytes): 20–30% | Increase in translocated charge versus WT hTRPA1 ([2]; +80 mV): 5 fold | Slowing of potentiation versus WT hTRPA1 ([2]; +80 mV): ~ 1.8 fold | Slowing of desensitization versus WT hTRPA1 ([2]; +80 mV, n=10 or 12 oocytes): 16 fold | Increase in translocated charge versus WT hTRPA1 ([2]; −80 mV): large, albeit nonsignificant increase | Slowing of potentiation versus WT hTRPA1 ([2]; −80 mV): ~ 3 fold | Slowing of desensitization versus WT hTRPA1 ([2]; −80 mV, n=10 or 12 oocytes): 10 fold | AITC sensitivity versus WT hTRPA1 ([4]; Ca2+-free): slightly reduced AITC sensitivities | Gating kinetics and peak current amplitudes ([4]; absence of Ca2+, activation and closing at +80 mV, n=8): not significantly different from WT hTRPA1
